ChEMBL document CHEMBL1136924 (J Med Chem, 2009)
Activity calls are given as the source filed them.

Key:
Rattus norvegicus [1] = test: Antagonist activity at 5HT3 receptor in urethane-anesthetized Sprague-Dawley rat assessed as reduction in 1-phenylbiguanide-induced bradycardia at 100 ug/kg, iv administered 5 mins before 1-phenylbiguanide challenge measured after 5 to 30 mins post-treatment by von Bezold-Jarisch reflex test; type: functional, organism-based
[2] = Plasma concentration in CD1 albino mouse at 20 mg/kg, ip after 15 mins; type: ADME, organism-based; parameters: dose 20 mg/kg, route intraperitoneal
Method in brief: (§1)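 Male CD1 mice (25-30 g) given ip 5 or 20 mg/kg, killed at set times; trunk blood plasma and brain collected. Solid-phase C18 extraction with internal standard, HPLC-UV at 240 nm. Quantification limits about 0.25 nmol/mL plasma, 0.5 nmol/g brain. Three mice per point. Half-life 0.693/β; clearance dose·F/AUC.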

[3] = molecular target: T1, 5-hydroxytryptamine receptor 3A (Cavia porcellus) (UniProt O70212); test: Agonist activity at 5HT3 receptor in spontaneously beating guinea pig right atrium assessed as positive chronotropic potency; type: functional, tissue-based; details: Cardiac atrium
T1 sequence (whole entry): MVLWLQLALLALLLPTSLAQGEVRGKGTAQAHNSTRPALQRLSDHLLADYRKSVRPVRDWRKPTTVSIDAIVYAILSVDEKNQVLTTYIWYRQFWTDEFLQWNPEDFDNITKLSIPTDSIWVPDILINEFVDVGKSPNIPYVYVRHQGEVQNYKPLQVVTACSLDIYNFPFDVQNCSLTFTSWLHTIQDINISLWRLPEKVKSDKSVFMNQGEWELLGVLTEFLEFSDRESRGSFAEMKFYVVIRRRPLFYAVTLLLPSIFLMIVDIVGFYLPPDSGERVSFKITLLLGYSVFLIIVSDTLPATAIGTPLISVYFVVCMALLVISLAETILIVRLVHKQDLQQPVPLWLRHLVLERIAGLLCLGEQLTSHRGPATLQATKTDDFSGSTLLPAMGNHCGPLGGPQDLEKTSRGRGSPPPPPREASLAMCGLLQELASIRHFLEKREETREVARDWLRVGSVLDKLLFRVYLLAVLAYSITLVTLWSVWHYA
Method in brief: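 Isolated guinea pig atria in PSS (Tyrode) with ketanserin 1 µM, 95% O2-5% CO2, pH 7.4, 35 °C. Right atrium beating spontaneously (rate); left atrium paced 1 Hz, 0.6-0.8 ms pulses near 50% threshold (force). Isometric recording after 45-60 min stabilization.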

[4] = Elimination half life in CD1 albino mouse plasma at 20 mg/kg, ip; type: ADME, organism-based; parameters: dose 20 mg/kg, route intraperitoneal; details: read-out: beta t1/2; method in brief: as §1
[5] = Apparent volume of distribution with respect to the bioavailability in CD1 albino mouse plasma at 20 mg/kg, ip; type: ADME, organism-based; details: read-out: Vc/F; method in brief: as §1
Rattus norvegicus [6] = test: Activity at 5HT3 receptor in urethane-anesthetized Sprague-Dawley rat assessed as effect on heart rate at 100 ug/kg, iv measured after 5 to 30 mins post-treatment by von Bezold-Jarisch reflex test relative to 40 ug/kg, iv 1-phenylbiguanide; type: functional, organism-based
[7] = Clearance in CD1 albino mouse plasma at 20 mg/kg, ip; type: ADME, organism-based; parameters: dose 20 mg/kg, route intraperitoneal; method in brief: as §1
[8] = molecular target: T1, 5-hydroxytryptamine receptor 3A (Cavia porcellus); test: Intrinsic activity at 5HT3 receptor in spontaneously beating guinea pig right atrium assessed as positive chronotropic potency relative to serotonin; details: Cardiac atrium
Method in brief: (§2)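 Guinea pig left and right atria were hung in a 15 mL bath of PSS (pH 7.4, 95% O2-5% CO2, 35 °C) with ketanserin 1 µM. The right atrium beat spontaneously; the left was paced at 1 Hz. Cumulative doses (0.1-100 µM; DMSO ≤0.3%) were added after 45-60 min stabilization. Rate or isometric force was recorded. EC50 came from Probit analysis, n≥4. Intrinsic activity was taken relative to 5-HT.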

[9] = molecular target: T2, 5-hydroxytryptamine receptor 3A (Cavia porcellus, UniProt O70212); test: Antagonist activity at 5HT3 receptor in spontaneously beating guinea pig right atrium assessed as inhibition of serotonin-induced maximum response by noncompetitive binding assay; type: tissue-based, Cardiac atrium
T2 sequence (O70212 whole entry): T1 sequence (whole entry)
Method in brief: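 Spontaneously beating guinea pig right atrium; 5-HT concentration-response curves (0.001-1.0 µM) before and after 30 min antagonist exposure at three concentrations. IC50 is inhibition of 50% of maximal 5-HT response, Probit analysis, n = 4-6.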

[10] = molecular target: T1, 5-hydroxytryptamine receptor 3A (Cavia porcellus); test: Agonist activity at 5HT3 receptor in spontaneously beating guinea pig right atrium assessed as positive chronotropic potency at 100 uM; type: functional, tissue-based; details: Cardiac atrium; method in brief: as §2
Rattus norvegicus [11] = test: Agonist activity at 5HT3 receptor in urethane-anesthetized Sprague-Dawley rat assessed as induction of bradycardia at 50 ug/kg, iv measured after 5 to 30 mins post-treatment by von Bezold-Jarisch reflex test relative to 40 ug/kg, iv 1-phenylbiguanide; type: functional
Rattus norvegicus [12] = test: Partial agonist activity at 5HT3 receptor in iv dosed urethane-anesthetized Sprague-Dawley rat assessed as induction of bradycardia measured after 5 to 30 mins post-treatment by von Bezold-Jarisch reflex test; type: functional; details: read-out: ID50 (the source's name)
Rattus norvegicus [13] = test: Antagonist activity at 5HT3 receptor in urethane-anesthetized Sprague-Dawley rat assessed as half-blockade of 1-phenylbiguanide-induced bradycardia at 30 ug/kg, iv administered 5 mins before 1-phenylbiguanide challenge measured after 5 to 30 mins post-treatment by von Bezold-Jarisch reflex test; type: functional, organism-based

Row | Compound | Activity (Rattus norvegicus [1]) | concentration at 0.25 h [2] [µM] | pD2 [3] | half-life [4] [min] | Vd/F [5] [L/kg] | Activity (Rattus norvegicus [6]) | CL/F [7] [mL/min/kg] | Intrinsic activity [8] | IC50 [9] [µM] | pD2 [10] | Activity (Rattus norvegicus [11]) [%] | ED50 (Rattus norvegicus [12]) [mg/kg] | Activity (Rattus norvegicus [13])
1 | N[C@@H](CN1CCN(c2nc3cc(F)ccc3n3cccc23)CC1)C(=O)O | Active | 12 | 5.98 | 53 | 6 | inactive | 90 | 0.81 |  |  |  |  | 
2 | N/C(CN1CCN(c2nc3cc(F)ccc3n3cccc23)CC1)=N\O |  |  |  |  |  |  |  |  | 5.75 | inactive | 60 | 0.03 | Active
